This passage reports inhibition, Ki and IC50 results from ChEMBL document CHEMBL1135638, “Synthesis, molecular modeling studies, and pharmacological activity of selective A(1) receptor antagonists” (J Med Chem, 2002).

Molecules are shown by their SMILES.

The test system of assay [1] is Adenosine receptor A2a (Bos taurus). Description: Percent inhibition of specific [3H]-CGS-21,680 binding to adenosine A2A receptors in bovine striatal membranes at 10 uM concentration.
Assay [2] deals with T1, Adenosine receptor A1 (Bos taurus, UniProt P28190).
T1 sequence (P28190 whole entry): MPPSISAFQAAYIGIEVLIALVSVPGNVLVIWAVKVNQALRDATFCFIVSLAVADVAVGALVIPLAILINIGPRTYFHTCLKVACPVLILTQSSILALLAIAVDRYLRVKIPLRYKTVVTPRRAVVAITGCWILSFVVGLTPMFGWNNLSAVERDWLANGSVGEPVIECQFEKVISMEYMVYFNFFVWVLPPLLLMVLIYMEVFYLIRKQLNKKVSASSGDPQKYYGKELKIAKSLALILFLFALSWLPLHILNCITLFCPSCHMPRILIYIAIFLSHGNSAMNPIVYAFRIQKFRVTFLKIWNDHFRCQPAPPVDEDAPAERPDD
Put plainly: Binding affinity to Adenosine A1 receptor in bovine cortical membranes by [3H]N6-cyclohexyl adenosine displacement. It counts as cell membranes.

Assay [3] concerns the target T2, Adenosine receptor A1 (Rattus norvegicus, UniProt P25099).
T2 sequence (P25099 whole entry): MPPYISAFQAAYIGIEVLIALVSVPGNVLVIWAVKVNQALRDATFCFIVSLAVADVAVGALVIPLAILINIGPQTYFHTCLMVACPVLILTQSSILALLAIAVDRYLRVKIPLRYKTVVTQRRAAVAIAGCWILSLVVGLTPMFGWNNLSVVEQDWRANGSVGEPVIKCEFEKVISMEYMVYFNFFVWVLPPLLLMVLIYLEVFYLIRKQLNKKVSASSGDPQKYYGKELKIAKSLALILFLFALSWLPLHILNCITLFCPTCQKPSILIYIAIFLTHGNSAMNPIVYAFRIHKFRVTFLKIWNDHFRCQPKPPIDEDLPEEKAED
Put plainly: Binding affinity against rat Adenosine A1 receptor.

Assay [4] concerns the target T1, Adenosine receptor A1. Put plainly: Displacement of [3H]DPCPX from Adenosine A1 receptor of bovine cortical membranes without GTP. In outline: (§1)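 [3H]DPCPX displacement from bovine cortical membranes, method of Pirovano et al., run with and without 1 mM GTP. Values from three separate experiments, mean ± SEM.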
Assay [5] addresses T1, Adenosine receptor A1. Put plainly: Displacement of [3H]DPCPX from Adenosine A1 receptor of bovine cortical membranes with 1 mM GTP. In outline: as §1
A short description of assay [6]: Compound was evaluated for the inhibition of Adenylate cyclase activity. It counts as functional.
The target of assay [7] is T1, Adenosine receptor A1. Description: Binding affinity at bovine Adenosine A1 receptor.
The target in assay [8] is T3, Adenosine receptor A1 (Bos taurus) (UniProt P28190).
T3 sequence (whole entry): T1 sequence (P28190 whole entry)
Description: Percent inhibition of specific [3H]CHA binding on Adenosine A1 receptor in bovine cortical membranes at 10 uM concentration. It counts as cell membranes.

In assay [1], `CCOC(=O)c1cnc2c(cnn2CC(Cl)c2ccccc2)c1N1CCOCC1` (stereo not given) came in with an inhibition of 0%.
As to `CCOC(=O)c1cnc2c(cnn2CC(Cl)COc2ccccc2)c1NC1CCCCC1` (stereo not given), affinity at Adenosine receptor A1 [2] was put at a Ki of 3710 nM. The same molecule showed an inhibition in assay [1] of 1%.
Regarding `CCOC(=O)c1cnc2c(cnn2CC(Cl)c2ccccc2)c1N1CCCC1` (stereo not given), the Ki on Adenosine receptor A1 [3] is 140 nM; on Adenosine receptor A1 [4], 103 nM; on Adenosine receptor A1 [5], 90 nM. Besides, the IC50 in assay [6] was 154 nM.
On to `C[C@H](c1ccccc1)n1c2ccccc2c2c(N)nc(-c3ccccc3)nc21`, for which the Ki at Adenosine receptor A1 [7] worked out at 2.6 nM.
Same read-out and setting: under `Nc1nc(-c2ccncc2)nc2c1c1c(n2-c2ccccc2)CCCC1` stands 600 nM.
On to `CCOC(=O)c1cnc2c(cnn2CC(Cl)c2ccccc2)c1N1CCCCC1` (stereo not given), for which the inhibition in assay [8] was found to be 41%; in assay [1], 23%.
Take `FC(F)(F)c1nnc2c(NC3CCCC3)nc3ccccc3n12`: on Adenosine receptor A1 [7], affinity was put at a Ki of 7.3 nM.
In the case of `Cc1nn(C)c2c(=O)[nH]c(-c3ccc(Cl)cc3N)nc12`, at Adenosine receptor A1 [7], the Ki was 176 nM.
Take `CCOC(=O)c1cnc2c(cnn2CC(Cl)c2ccccc2)c1NCc1ccccc1` (stereo not given): in assay [1], the inhibition is 0%.
`COc1ccc(-c2nc(N)c3c(C)c(C)n(C(C)c4ccccc4)c3n2)cc1` (stereo not given) showed a Ki on Adenosine receptor A1 [7] of 101 nM.
In turn, `CCCCNc1c(C(=O)OCC)cnc2c1cnn2CC(Cl)COc1ccccc1` (stereo not given) yielded an inhibitory constant (Ki) on Adenosine receptor A1 [2] of 1220 nM. In addition, the inhibition in assay [1] stood at 23%.
Turning to `CCOC(=O)c1cnc2c(cnn2/C=C/c2ccccc2)c1N1CCCC1`, the inhibition was 39% in assay [8] and 0% in assay [1].
For `CCOC(=O)c1cnc2c(cnn2/C=C/c2ccccc2)c1NCCc1ccccc1`, the inhibition is 58% in assay [8] and 2% in assay [1].
Molecule `CCOC(=O)c1cnc2c(cnn2CC(Cl)COc2ccccc2)c1NCCc1ccccc1` (stereo not given) gave a Ki on Adenosine receptor A1 [2] of 456 nM. This molecule registered an inhibition in assay [1] of 5%.
For the molecule `CCOC(=O)c1cnc2c(cnn2/C=C/c2ccccc2)c1NC1CC1`, the inhibition was 67% in assay [8] and 0% in assay [1].
In the case of `c1ccc(-c2nc3c(NC4CCCC4)[nH]c4ccccc4c-3n2)cc1`, the Ki at Adenosine receptor A1 [7] came out at 10 nM.
On to `CCCNc1c(C(=O)OCC)cnc2c1cnn2/C=C/c1ccccc1`, for which the inhibition in assay [8] was 40%; in assay [1], 0%.
Molecule `CCOC(=O)c1cnc2c(cnn2CC(Cl)COc2ccccc2)c1NC1CC1` (stereo not given) had a Ki at Adenosine receptor A1 [2] of 1050 nM. For the same molecule, the inhibition in assay [1] is 34%.
Regarding `CCCn1c(=O)c2[nH]c(C3CCC(=O)C3)nc2n(CCC)c1=O` (stereo not given), at Adenosine receptor A1 [7], the Ki was determined as 15 nM.
On the same count and under the same terms, as for `Cc1cnc2c(NC3CCCC3)nc3ccccc3n12`, the figure is 7.9 nM.
For `CCOC(=O)c1cnc2c(cnn2CC(Cl)COc2ccccc2)c1NCc1ccccc1` (stereo not given), the inhibition in assay [8] is 36%; in assay [1] it was 12%.
The like results for `CCCCNc1c(C(=O)OCC)cnc2c1cnn2/C=C/c1ccccc1` were, in that order, 60% and 0%.
On to `CCOC(=O)c1cnc2c(cnn2CC(Cl)COc2ccccc2)c1N1CCOCC1` (stereo not given), for which the values for the inhibition in assay [8] and in assay [1] were 40% and 0%, respectively.
For `CCOC(=O)c1cnc2c(cnn2/C=C/c2ccccc2)c1NCc1ccccc1` the same measures were 39% and 2%.
For `CCOCCNc1c(C(=O)OCC)cnc2c1cnn2/C=C/c1ccccc1` the same measures were 51% and 0%.
Consider `CCOC(=O)c1cnc2c(cnn2CC(Cl)c2ccccc2)c1NCCc1ccccc1` (stereo not given), for which the Ki on Adenosine receptor A1 [3] worked out at 73 nM; on Adenosine receptor A1 [4], 69.7 nM; at Adenosine receptor A1 [5] it was 56 nM. Moreover, in assay [6], the 50% inhibitory concentration (IC50) was found to be 52.2 nM.
On Adenosine receptor A1 [7], `CCCSc1nc(SC(CC)C(N)=O)nc2c1ncn2-c1ccccc1` (stereo not given) had a Ki of 29.5 nM.
`CN1C=NC2C(NC3CCCC3)=NC=NC21` (stereo not given): the Ki at Adenosine receptor A1 [7] worked out at 540 nM.
On the same count and under the same terms, as for `O=C(O)CCCn1nc(-c2c(-c3ccccc3)nn3ccccc23)ccc1=O`, the figure is 6.6 nM; as for `O=C(/C=C/C1=CC=CN2N=C(c3ccccc3)CC12)N1CCCC[C@H]1CCO` (stereo not given in full), 0.49 nM.
Consider `CCOC(=O)c1cnc2c(cnn2/C=C/c2ccccc2)c1NC1CCCCC1`, for which the figures for the inhibition in assay [8] and in assay [1] were 21% and 0%, respectively.
For `CCOC(=O)c1cnc2c(cnn2CC(Cl)COc2ccccc2)c1N1CCCC1` (stereo not given) the same measures were 33% and 15%.
For `CCOC(=O)c1cnc2c(cnn2/C=C/c2ccccc2)c1N1CCOCC1` the same measures were 40% and 0%.
`Nc1nc2ccc(Cl)cc2n2nc(-c3ccccc3F)nc12` came in with a Ki on Adenosine receptor A1 [7] of 13 nM. That is a double-digit nanomolar value.
For the molecule `CCOCCNc1c(C(=O)OCC)cnc2c1cnn2CC(Cl)COc1ccccc1` (stereo not given), the Ki on Adenosine receptor A1 [2] amounted to 2690 nM.
On to `CCOC(=O)c1cnc2c(cnn2CC(Cl)c2ccccc2)c1NC1CCCCC1` (stereo not given), for which, at Adenosine receptor A1 [2], the Ki was 1490 nM. This molecule showed an inhibition in assay [1] of 0%.
